Reference: ChEMBL document CHEMBL1148686, “Synthesis and anticonvulsant activity of new N-1',N-3'-disubstituted-2'H,3H,5'H-spiro-(2-benzofuran-1,4'-imidazolidine)-2',3,5'-triones” (2006)
Active and inactive are the calls of the source. The calls are words filed in the database; no cut-off is given here.

Tests used:
Mus musculus [1] = test: Protection against electroshock-induced convulsions in ip dosed mouse after 0.5 hrs by MES assay; assay type: functional
Summary of the method: (§1)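 Mice were dosed intraperitoneally with test drug, positive control or vehicle (DMSO) 30 min before electroshock at 50 mA for 0.2 s. The end-point was the hind limb tonic extensor component. Doses up to 300 mg/kg. Done in triplicate (n = 3). ED50 in mg/kg was derived by non-linear regression and given as mean with 95% confidence intervals.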

Mus musculus [2] = test: Protection against PTZ-induced convulsions in mouse up to 300 mg/kg, ip after 0.5 hrs by scPTZ assay; assay type: functional, organism-based; design: dose 300 mg/kg
Summary of the method: (§2)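 Mice received test drug, positive control or vehicle (DMSO) intraperitoneally 30 min before a subcutaneous PTZ injection at 80 mg/kg. The end-point was clonic seizure lasting more than 5 s. Tested up to 300 mg/kg. Run in triplicate (n = 3). ED50 in mg/kg was found by non-linear regression, as mean with 95% confidence intervals.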

Mus musculus [3] = test: Protection against PTZ-induced convulsions in ip dosed mouse after 0.5 hrs by scPTZ assay; assay type: functional; summary of the method: as §2
Mus musculus [4] = test: Protection against electroshock-induced convulsions in mouse up to 300 mg/kg, ip after 0.5 hrs by MES assay; assay type: functional, organism-based; design: dose 300 mg/kg; summary of the method: as §1
Mus musculus [5] = test: Protection against PTZ-induced convulsions in mouse at 300 mg/kg, ip after 0.5 hrs by scPTZ assay; assay type: functional, organism-based; design: dose 300 mg/kg; summary of the method: as §2
Mus musculus [6] = test: Protection against electroshock-induced convulsions in mouse at 300 mg/kg, ip after 0.5 hrs by MES assay; assay type: functional, organism-based; design: dose 300 mg/kg; summary of the method: as §1

Question: What does the source list for `O=C1NC(=O)C(c2ccccc2)(c2ccccc2)N1` [PHENYTOIN]?
Answer: ED50 (Mus musculus [1]): 8.1 mg/kg; Activity (Mus musculus [2]): inactive

Question: Which ED50 (Mus musculus [1]) does the source give for `CN1C(=O)N(c2ccc(F)cc2)C(=O)C12OC(=O)c1ccccc12` (stereo not given) here?
Answer: The ED50 was greater than 100 mg/kg.

Question: And the ED50 (Mus musculus [3])?
Answer: The ED50 was 87.1 mg/kg.

Question: Which results are given for `CCC1(c2ccccc2)C(=O)NC(=O)NC1=O` [PHENOBARBITAL]?
Answer: Activity (Mus musculus [4]): inactive; ED50 (Mus musculus [3]): 20 mg/kg

Question: With `CCCN1C(=O)N(CCC)C2(OC(=O)c3ccccc32)C1=O` (stereo not given) as the molecule, how does the ED50 (Mus musculus [1]) read?
Answer: Its ED50 is greater than 100 mg/kg.

Question: What about the ED50 (Mus musculus [3]) of the same molecule?
Answer: Its ED50 is 78.5 mg/kg.

Question: For `CN1C(=O)N(c2ccc(C(F)(F)F)cc2)C(=O)C12OC(=O)c1ccccc12` (stereo not given), which ED50 (Mus musculus [1]) is on record?
Answer: Its ED50 is greater than 100 mg/kg.

Question: What about the ED50 (Mus musculus [3]) of the same molecule?
Answer: Its ED50 is greater than 100 mg/kg.

Question: For `CCN1C(=O)N(c2ccccc2)C(=O)C12OC(=O)c1ccccc12` (stereo not given), which ED50 (Mus musculus [1]) is on record?
Answer: Its ED50 is 81 mg/kg.

Question: And the ED50 (Mus musculus [3])?
Answer: Its ED50 is 54.8 mg/kg.

Question: For `CC(C)N1C(=O)N(C(C)C)C2(OC(=O)c3ccccc32)C1=O` (stereo not given), which Activity (Mus musculus [5]) is on record?
Answer: The Activity was “Active”.

Question: And the Activity (Mus musculus [4])?
Answer: Its Activity is “inactive”.

Question: What does the source list for `O=C1OC2(C(=O)N(C3CCCCC3)C(=O)N2C2CCCCC2)c2ccccc21` (stereo not given)?
Answer: Activity (Mus musculus [4]): inactive; Activity (Mus musculus [2]): inactive

Question: Which ED50 (Mus musculus [1]) does the source give for `CCN1C(=O)N(c2ccc(F)cc2)C(=O)C12OC(=O)c1ccccc12` (stereo not given) here?
Answer: Its ED50 is greater than 100 mg/kg.

Question: What about the ED50 (Mus musculus [3]) of the same molecule?
Answer: The ED50 was 85.8 mg/kg.

Question: How did the Activity (Mus musculus [5]) turn out when `CCN1C(=O)N(C)C(=O)C12OC(=O)c1ccccc12` (stereo not given) was run?
Answer: The Activity was “Active”.

Question: And the Activity (Mus musculus [4])?
Answer: The Activity was “inactive”.

Question: `CN1C(=O)N(c2ccccc2)C(=O)C12OC(=O)c1ccccc12` (stereo not given) was tested. Which ED50 (Mus musculus [3]) did it give?
Answer: The ED50 was 96.8 mg/kg.

Question: And the Activity (Mus musculus [6])?
Answer: The Activity was “Active”.

Question: What does the source list for `CCN1C(=O)N(c2ccc([N+](=O)[O-])cc2)C(=O)C12OC(=O)c1ccccc12` (stereo not given)?
Answer: Activity (Mus musculus [4]): inactive; ED50 (Mus musculus [3]): 41.8 mg/kg

Question: Which ED50 (Mus musculus [3]) does the source give for `CCCCN1C(=O)N(CCCC)C2(OC(=O)c3ccccc32)C1=O` (stereo not given) here?
Answer: The ED50 was greater than 100 mg/kg.

Question: And the Activity (Mus musculus [6])?
Answer: The Activity was “Active”.

Question: How did the Activity (Mus musculus [5]) turn out when `CN1C(=S)N(c2ccccc2)C(=O)C12OC(=O)c1ccccc12` (stereo not given) was run?
Answer: Its Activity is “Active”.

Question: What about the Activity (Mus musculus [4]) of the same molecule?
Answer: Its Activity is “inactive”.

Question: Which results are given for `CCN1C(=O)N(c2ccc(OC)cc2)C(=O)C12OC(=O)c1ccccc12` (stereo not given)?
Answer: ED50 (Mus musculus [3]): 82.5 mg/kg; Activity (Mus musculus [6]): Active
